The values below come from the M2OR odorant receptor database.

Positions count from the first letter of the chain named.

Holding throughout (conditions): stereoisomer not certain
One assay relates to T1, OR1N2.
T1 sequence (whole entry): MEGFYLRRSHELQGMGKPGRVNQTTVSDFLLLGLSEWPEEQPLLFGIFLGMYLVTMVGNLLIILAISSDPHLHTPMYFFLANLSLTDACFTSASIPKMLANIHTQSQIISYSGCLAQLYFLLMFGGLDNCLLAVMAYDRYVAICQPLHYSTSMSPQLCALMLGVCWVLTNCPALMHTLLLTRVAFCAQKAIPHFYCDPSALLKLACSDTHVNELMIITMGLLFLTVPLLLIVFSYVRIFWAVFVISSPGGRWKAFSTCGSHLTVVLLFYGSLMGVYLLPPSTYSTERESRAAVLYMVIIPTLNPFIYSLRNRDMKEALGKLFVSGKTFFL
In a few lines: (§1)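 Assay methods differ from source to source, frequently being transient luciferase assays in mammalian cell lines. For each receptor–molecule pair, the label responsive (active) applies when the original authors judged the measured signal statistically different from baseline, and non-responsive (inactive) applies otherwise.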

The next assay concerns the target T2, OR1Q1 (Homo sapiens) (UniProt Q15612).
T2 sequence (whole entry): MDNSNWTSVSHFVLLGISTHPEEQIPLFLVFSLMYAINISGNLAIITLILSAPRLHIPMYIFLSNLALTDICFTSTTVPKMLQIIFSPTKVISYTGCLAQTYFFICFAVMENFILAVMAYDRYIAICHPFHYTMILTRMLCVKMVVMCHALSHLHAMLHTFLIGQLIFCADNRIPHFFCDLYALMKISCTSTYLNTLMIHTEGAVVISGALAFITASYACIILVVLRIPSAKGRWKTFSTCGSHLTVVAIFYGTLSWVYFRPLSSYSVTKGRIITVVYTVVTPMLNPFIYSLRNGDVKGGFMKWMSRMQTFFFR
In a few lines: as §1

For the next assay, the system named is T3, OR1Q1.
T3 sequence (whole entry): T2 sequence (whole entry) with Q24R, I163M
In a few lines:
as §1

The target in a further assay is T4, OR1S1 (Homo sapiens) (UniProt Q8NH92).
T4 sequence (whole entry): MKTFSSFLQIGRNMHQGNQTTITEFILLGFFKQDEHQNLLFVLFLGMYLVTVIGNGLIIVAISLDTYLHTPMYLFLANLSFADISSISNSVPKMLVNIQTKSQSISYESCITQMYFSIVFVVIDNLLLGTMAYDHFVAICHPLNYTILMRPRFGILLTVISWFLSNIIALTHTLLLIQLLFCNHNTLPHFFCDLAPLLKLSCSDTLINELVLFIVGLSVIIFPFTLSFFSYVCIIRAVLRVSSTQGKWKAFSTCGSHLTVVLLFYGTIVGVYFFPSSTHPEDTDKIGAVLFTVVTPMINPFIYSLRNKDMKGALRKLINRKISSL
In a few lines: as §1

The next assay concerns the target T5, OR1S2 (Homo sapiens) (UniProt Q8NGQ3).
T5 sequence (whole entry): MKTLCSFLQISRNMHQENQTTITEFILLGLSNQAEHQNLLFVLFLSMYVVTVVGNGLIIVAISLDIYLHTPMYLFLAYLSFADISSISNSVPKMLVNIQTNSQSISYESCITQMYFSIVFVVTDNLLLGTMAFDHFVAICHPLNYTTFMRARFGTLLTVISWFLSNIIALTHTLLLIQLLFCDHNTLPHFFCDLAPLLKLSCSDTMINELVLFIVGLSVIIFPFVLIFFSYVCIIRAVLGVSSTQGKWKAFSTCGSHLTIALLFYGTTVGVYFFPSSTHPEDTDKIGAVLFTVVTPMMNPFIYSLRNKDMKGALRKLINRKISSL
In a few lines: as §1

For the next assay, the system named is T6, OR1S2 E17G.
T6 sequence (whole entry): T5 sequence (whole entry) with E17G
An outline of the steps:
as §1

In a further assay the test system is T7, OR1S2 V225T G240R.
T7 sequence (whole entry): T5 sequence (whole entry) with V225T, G240R
An outline of the steps: as §1

For the next assay, the target named is T8, OR2A1 (Homo sapiens) (UniProt Q8NGT9).
T8 sequence (whole entry): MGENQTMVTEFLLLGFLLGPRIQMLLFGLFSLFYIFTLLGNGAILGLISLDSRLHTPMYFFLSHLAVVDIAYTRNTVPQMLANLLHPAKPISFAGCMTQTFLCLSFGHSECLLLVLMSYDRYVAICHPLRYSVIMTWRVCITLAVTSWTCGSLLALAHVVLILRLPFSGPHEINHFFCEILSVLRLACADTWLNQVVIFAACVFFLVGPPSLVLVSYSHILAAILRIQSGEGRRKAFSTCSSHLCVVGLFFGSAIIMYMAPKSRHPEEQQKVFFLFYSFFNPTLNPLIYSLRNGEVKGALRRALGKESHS
In a few lines:
as §1

A further assay concerns T9, OR2A1 S168C.
T9 sequence (whole entry): T8 sequence (whole entry) with S168C
In a few lines: as §1

The next assay has as its system T10, OR2A1 T73A R74C S168C.
T10 sequence (whole entry): T8 sequence (whole entry) with T73A, R74C, S168C
In a few lines: as §1

Another assay deals with T11, OR2A12 (Homo sapiens) (UniProt Q8NGT7).
T11 sequence (whole entry): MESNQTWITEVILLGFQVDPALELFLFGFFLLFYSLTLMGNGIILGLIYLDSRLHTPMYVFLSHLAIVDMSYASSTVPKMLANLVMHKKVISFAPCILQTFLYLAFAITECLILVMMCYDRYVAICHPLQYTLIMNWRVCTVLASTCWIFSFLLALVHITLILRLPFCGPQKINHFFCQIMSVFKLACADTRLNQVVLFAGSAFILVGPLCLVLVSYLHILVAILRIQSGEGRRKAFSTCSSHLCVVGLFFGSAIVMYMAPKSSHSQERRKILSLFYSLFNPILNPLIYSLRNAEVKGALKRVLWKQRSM
In a few lines:
as §1

The next assay has as its target T12, OR2A14 (Homo sapiens) (UniProt Q96R47).
T12 sequence (whole entry): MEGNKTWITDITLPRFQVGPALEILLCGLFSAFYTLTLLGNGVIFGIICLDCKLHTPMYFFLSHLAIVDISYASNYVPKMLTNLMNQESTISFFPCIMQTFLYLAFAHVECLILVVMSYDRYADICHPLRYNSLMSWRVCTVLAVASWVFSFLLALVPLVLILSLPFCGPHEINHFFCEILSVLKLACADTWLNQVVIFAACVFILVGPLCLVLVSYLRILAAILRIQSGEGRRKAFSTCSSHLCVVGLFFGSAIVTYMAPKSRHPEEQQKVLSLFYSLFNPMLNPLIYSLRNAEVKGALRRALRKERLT
In a few lines: as §1

A further assay addresses T13, OR2A2 (Homo sapiens) (UniProt Q6IF42).
T13 sequence (whole entry): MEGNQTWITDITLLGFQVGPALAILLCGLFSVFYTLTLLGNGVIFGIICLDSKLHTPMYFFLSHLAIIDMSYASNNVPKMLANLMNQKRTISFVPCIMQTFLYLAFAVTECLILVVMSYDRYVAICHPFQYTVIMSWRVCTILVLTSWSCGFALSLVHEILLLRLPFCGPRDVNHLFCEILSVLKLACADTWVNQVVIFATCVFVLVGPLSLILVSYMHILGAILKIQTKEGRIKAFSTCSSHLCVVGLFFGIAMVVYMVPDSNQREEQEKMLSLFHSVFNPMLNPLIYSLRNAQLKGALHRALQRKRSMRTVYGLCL
In a few lines:
as §1

The target of the next assay is T14, OR2A25 (Homo sapiens) (UniProt A4D2G3).
T14 sequence (whole entry): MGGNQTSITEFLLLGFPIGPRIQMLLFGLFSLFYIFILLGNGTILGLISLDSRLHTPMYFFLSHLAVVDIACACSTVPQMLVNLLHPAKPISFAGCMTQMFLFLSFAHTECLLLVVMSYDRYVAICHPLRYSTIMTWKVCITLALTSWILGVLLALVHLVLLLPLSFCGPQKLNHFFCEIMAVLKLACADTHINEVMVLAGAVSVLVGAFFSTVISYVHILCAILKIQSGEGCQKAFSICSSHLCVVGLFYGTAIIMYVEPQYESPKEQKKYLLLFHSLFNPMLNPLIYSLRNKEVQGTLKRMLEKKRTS
In a few lines: as §1

The next assay has as its system T15, OR2A2.
T15 sequence (whole entry): T13 sequence (whole entry) with F280L
An outline of the steps:
as §1

Another assay deals with T16, OR2A4 (Homo sapiens) (UniProt O95047).
T16 sequence (whole entry): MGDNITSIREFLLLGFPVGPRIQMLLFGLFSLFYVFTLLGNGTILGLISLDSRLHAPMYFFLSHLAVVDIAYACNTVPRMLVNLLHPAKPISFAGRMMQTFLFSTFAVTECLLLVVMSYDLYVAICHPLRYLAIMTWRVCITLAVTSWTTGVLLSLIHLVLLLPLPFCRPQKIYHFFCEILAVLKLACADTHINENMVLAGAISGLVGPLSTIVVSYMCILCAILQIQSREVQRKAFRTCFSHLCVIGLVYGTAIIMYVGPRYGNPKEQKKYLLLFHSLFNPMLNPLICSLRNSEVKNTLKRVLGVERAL
An outline of the steps: as §1

For the next assay, the target named is T17, OR2A5 (Homo sapiens) (UniProt Q96R48).
T17 sequence (whole entry): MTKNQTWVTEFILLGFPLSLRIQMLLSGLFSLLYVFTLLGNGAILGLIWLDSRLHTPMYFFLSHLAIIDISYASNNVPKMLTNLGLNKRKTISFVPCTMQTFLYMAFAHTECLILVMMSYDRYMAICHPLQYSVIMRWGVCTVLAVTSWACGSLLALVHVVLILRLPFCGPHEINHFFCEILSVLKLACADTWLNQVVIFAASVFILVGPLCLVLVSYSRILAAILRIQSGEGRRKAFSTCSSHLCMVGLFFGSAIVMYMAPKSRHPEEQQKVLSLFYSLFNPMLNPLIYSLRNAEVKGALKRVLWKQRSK
In a few lines: as §1

Another assay deals with T18, OR2A5 I126V A202S A255T.
T18 sequence (whole entry): T17 sequence (whole entry) with I126V, A202S, A255T
In a few lines: as §1

A further assay concerns the target T19, OR2A7 (Homo sapiens) (UniProt Q96R45).
T19 sequence (whole entry): T16 sequence (whole entry) with R9T, R238C, V250F
An outline of the steps:
as §1

Turning to `CCC1OC(C)=C(O)C1=O` (stereo not drawn), the “odorant receptor agonist call” value in the assay with OR1N2, with OR1Q1 (Homo sapiens), in the assay on OR1Q1, in the assay with OR1S1 (Homo sapiens), with OR1S2 (Homo sapiens) and in the assay on OR1S2 E17G was “inactive” in each case. The “odorant receptor agonist call” value with OR1S2 V225T G240R, with OR2A1 (Homo sapiens), with OR2A1 S168C, in the assay on OR2A1 T73A R74C S168C, with OR2A12 (Homo sapiens) and with OR2A14 (Homo sapiens) was “inactive” each time. The “odorant receptor agonist call” value with OR2A2 (Homo sapiens), with OR2A25 (Homo sapiens), with OR2A2, in the assay with OR2A4 (Homo sapiens), with OR2A5 (Homo sapiens) and in the assay with OR2A5 I126V A202S A255T was “inactive” each time. Moreover, the “odorant receptor agonist call” value with OR2A7 (Homo sapiens) was “inactive”.
Consider `CCCCCCCCCCCCCC(=O)OC`, for which the “odorant receptor agonist call” value in the assay with OR2A1 (Homo sapiens) and with OR2A7 (Homo sapiens) was “inactive” in each case.
Take `CCC(C)CO` (stereo not drawn): the “odorant receptor agonist call” value with OR2A1 (Homo sapiens) and with OR2A7 (Homo sapiens) was “inactive” each time.
As for `CCC(S)C(C)CO` (stereo not drawn), the “odorant receptor agonist call” value with OR1N2, with OR1Q1 (Homo sapiens), in the assay with OR1S1 (Homo sapiens), with OR1S2 (Homo sapiens), with OR2A1 (Homo sapiens) and with OR2A12 (Homo sapiens) was “inactive” throughout. For the same compound, the “odorant receptor agonist call” value in the assay with OR2A14 (Homo sapiens), in the assay with OR2A2 (Homo sapiens), with OR2A25 (Homo sapiens), with OR2A4 (Homo sapiens), with OR2A5 (Homo sapiens) and in the assay with OR2A7 (Homo sapiens) was “inactive” throughout.
In the case of `CCCCCC(=O)C(C)C(C)=O` (stereo not drawn), the “odorant receptor agonist call” value with OR1N2, with OR1Q1 (Homo sapiens), with OR1S1 (Homo sapiens), with OR1S2 (Homo sapiens), in the assay with OR2A1 (Homo sapiens) and with OR2A12 (Homo sapiens) was “inactive” throughout. For the same compound, the “odorant receptor agonist call” value with OR2A14 (Homo sapiens), with OR2A2 (Homo sapiens), with OR2A25 (Homo sapiens), with OR2A4 (Homo sapiens), with OR2A5 (Homo sapiens) and with OR2A7 (Homo sapiens) was “inactive” throughout.
In the case of `CC(O)C(=O)[O-].[H+]` (stereo not drawn), the “odorant receptor agonist call” value with OR2A1 (Homo sapiens) is “inactive”.
Take `CCCCCC(S)C(C)CO` (stereo not drawn): the “odorant receptor agonist call” value in the assay on OR1N2, with OR1Q1 (Homo sapiens), in the assay with OR1S1 (Homo sapiens), with OR1S2 (Homo sapiens), with OR2A1 (Homo sapiens) and with OR2A12 (Homo sapiens) was “inactive” each time. For the same compound, the “odorant receptor agonist call” value in the assay with OR2A14 (Homo sapiens), with OR2A2 (Homo sapiens), with OR2A25 (Homo sapiens), in the assay with OR2A4 (Homo sapiens), with OR2A5 (Homo sapiens) and with OR2A7 (Homo sapiens) was “inactive” each time.
In the case of `CC(CO)CS` (stereo not drawn), the “odorant receptor agonist call” value in the assay on OR1N2, in the assay with OR1Q1 (Homo sapiens), with OR1S1 (Homo sapiens), with OR1S2 (Homo sapiens), with OR2A1 (Homo sapiens) and with OR2A12 (Homo sapiens) was “inactive” each time. Besides, the “odorant receptor agonist call” value with OR2A14 (Homo sapiens), with OR2A2 (Homo sapiens), in the assay with OR2A25 (Homo sapiens), in the assay with OR2A4 (Homo sapiens), with OR2A5 (Homo sapiens) and with OR2A7 (Homo sapiens) was “inactive” in each case.
As to `c1ccc2ncccc2c1`, the “odorant receptor agonist call” value with OR2A25 (Homo sapiens) is “active”.
